Results gathered from unrelated publications.
Compare with care: the assays were run in different laboratories.
Target: Serine/threonine-protein kinase Nek5 (NEK5, Homo sapiens, UniProt Q6P3R8)
Residues used in one study (Q6P3R8 1-708): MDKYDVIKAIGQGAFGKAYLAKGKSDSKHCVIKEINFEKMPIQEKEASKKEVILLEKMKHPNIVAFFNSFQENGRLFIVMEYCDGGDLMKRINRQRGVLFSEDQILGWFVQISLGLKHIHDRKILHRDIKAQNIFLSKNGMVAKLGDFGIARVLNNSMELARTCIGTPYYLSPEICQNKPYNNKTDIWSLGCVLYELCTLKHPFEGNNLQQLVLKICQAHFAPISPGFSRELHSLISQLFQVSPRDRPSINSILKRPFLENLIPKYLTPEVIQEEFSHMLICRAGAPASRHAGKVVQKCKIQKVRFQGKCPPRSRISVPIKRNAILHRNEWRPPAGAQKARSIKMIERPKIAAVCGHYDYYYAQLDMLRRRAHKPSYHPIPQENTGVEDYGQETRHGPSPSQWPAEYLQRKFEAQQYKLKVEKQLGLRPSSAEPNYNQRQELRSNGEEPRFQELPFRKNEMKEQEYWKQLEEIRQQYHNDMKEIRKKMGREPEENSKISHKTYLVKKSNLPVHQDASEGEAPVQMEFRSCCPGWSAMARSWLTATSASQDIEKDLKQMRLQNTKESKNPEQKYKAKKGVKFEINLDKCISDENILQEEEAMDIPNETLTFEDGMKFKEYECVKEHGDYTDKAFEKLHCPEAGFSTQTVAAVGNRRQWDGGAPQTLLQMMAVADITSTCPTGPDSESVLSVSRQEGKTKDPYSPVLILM

c1cncc(-c2cccc(Nc3nccc(NC4CCCCC4)n3)c2)c1  remaining binding (binding; competition with immobilised ligand; 10 µM): 49%
CN(CCCC(F)(F)F)c1nccc(-c2cnn3ncccc23)n1  remaining binding (binding; 1 µM): 100%
C=CC(=O)N1CCC(C(=O)NCC(=O)N2CCN(c3nc(-c4cnc(N)nc4C(F)F)nc(N4CCOCC4)n3)CC2)CC1  remaining binding (binding; competition with immobilised ligand; 1 µM): 100%
CC1CCCN1c1nccc(-c2cnn3ncccc23)n1 (stereo not drawn)  remaining binding (binding; 1 µM): 100%
Cc1cc(NC(=O)c2cccc(S(F)(F)(F)(F)F)c2)cc(-n2ccn3nc(-c4cccnc4)cc23)c1  remaining binding (cell-free assay; competition with immobilised ligand; 1 µM): 86.8%
O=C(NCCCN1CCOCC1)c1ccc(Nc2nccc(-c3cc4ccccc4s3)n2)cc1  remaining binding (binding; competition with immobilised ligand; 1 µM): 4.4%
Cc1cnn2ncc(-c3ccnc(N(C)C)n3)c2c1  remaining binding (binding; 1 µM): 100%
CNC(=O)[C@@H]1CC[C@@H](n2c(-c3ccc4cnccc4c3)nc3ccc(C(=O)NCc4cccc(C(N)=O)c4)cc32)C1  remaining binding (binding; competition with immobilised ligand; 1 µM): 100%
C[C@@H]1CCN(c2nccc(-c3cnn4ncccc34)n2)C1  remaining binding (binding; 1 µM): 100%
O=C(c1ccc(Nc2nccc(-c3cc4ccccc4s3)n2)cc1)N1CCC(N2CCCC2)CC1  remaining binding (binding; competition with immobilised ligand; 1 µM): 15%
CC(=O)N1CCC(c2ccc(C(=O)NC(=N)N)cc2C(F)(F)F)CC1  remaining binding (cell-free assay; competition with immobilised ligand; 1 µM): 100%
O=C(c1ccc(Nc2ncc(Cl)c(-c3cc4ccccc4s3)n2)cc1)N1CCC(N2CCCC2)CC1  remaining binding (binding; competition with immobilised ligand; 1 µM): 0%
C[C@@H](c1ccc(-n2cnc3c(N)ncnc32)cc1)N1CCc2nn(C)c(Cc3ccccc3)c2C1=O  remaining binding (binding; competition with immobilised ligand; 0.1 µM): 92%
C[C@@H](c1cccc(C#N)c1)n1cc(Cl)cc(C(N)=O)c1=N  remaining binding (cell-free assay; competition with immobilised ligand; 1 µM): 100%
CN(C)c1nccc(-c2cnn3ncccc23)n1  remaining binding (binding; 1 µM): 100%
COc1ccc2c(O[C@@H]3C[C@H]4C(=O)N[C@]5(C(=O)O)CC5/C=C\CCCCC[C@H](NC(=O)OC5CCCC5)C(=O)N4C3)cc(-c3csc(NC(=O)C(C)C)n3)nc2c1C (stereo partly drawn)  remaining binding (cell-free assay; competition with immobilised ligand; 1 µM): 98%
N[C@@H]1CCN(c2nccc(-c3cnn4ncccc34)n2)C1  remaining binding (binding; 1 µM): 100%
O=C(Nc1cccnn1)N1CCC(=Cc2cccc(Oc3ccc(C(F)(F)F)cn3)c2)CC1  remaining binding (cell-free assay; competition with immobilised ligand; 1 µM): 97%
COc1cnc(Nc2cccc(S(N)(=O)=O)c2)nc1N1CCN(c2ccccc2)C(=O)C1  remaining binding (binding; competition with immobilised ligand; 1 µM): 88%
Cc1noc([C@H]2C[C@@H](c3ccc(C(F)(F)F)cc3)CN(C(=O)N3CCS(=O)(=O)C3)C2)n1  remaining binding (cell-free assay; competition with immobilised ligand; 1 µM): 100%
O=C(Nc1c[nH]nc1C(=O)NC1CCNCC1)c1cc(F)cc(F)c1  remaining binding (binding; competition with immobilised ligand; 1 µM): 95%
